ABCB6 inh 2 = ABCB6 transporter inhibitors, primary screen, K562-ABCB6 cells, flow cytometry, MLPCN library; ATP-binding cassette sub-family B member 6 (Homo sapiens), Q9NP58; K562-ABCB6 porphyrin accumulation, 1 h; active compounds read low; fluorescence ratio to DMSO, % at 10 µM; 360,000 compounds, 0.19% hits;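 active = fluorescence ratio to DMSO below 75%, the collection mean minus 3 SD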;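 note: signal is porphyrin accumulated inside mitochondria; 100% equals median channel fluorescence of DMSO control wells; lower ratio means ABCB6 inhibition with less porphyrin fluorescence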
Target sequence (Q9NP58 whole entry, looked up): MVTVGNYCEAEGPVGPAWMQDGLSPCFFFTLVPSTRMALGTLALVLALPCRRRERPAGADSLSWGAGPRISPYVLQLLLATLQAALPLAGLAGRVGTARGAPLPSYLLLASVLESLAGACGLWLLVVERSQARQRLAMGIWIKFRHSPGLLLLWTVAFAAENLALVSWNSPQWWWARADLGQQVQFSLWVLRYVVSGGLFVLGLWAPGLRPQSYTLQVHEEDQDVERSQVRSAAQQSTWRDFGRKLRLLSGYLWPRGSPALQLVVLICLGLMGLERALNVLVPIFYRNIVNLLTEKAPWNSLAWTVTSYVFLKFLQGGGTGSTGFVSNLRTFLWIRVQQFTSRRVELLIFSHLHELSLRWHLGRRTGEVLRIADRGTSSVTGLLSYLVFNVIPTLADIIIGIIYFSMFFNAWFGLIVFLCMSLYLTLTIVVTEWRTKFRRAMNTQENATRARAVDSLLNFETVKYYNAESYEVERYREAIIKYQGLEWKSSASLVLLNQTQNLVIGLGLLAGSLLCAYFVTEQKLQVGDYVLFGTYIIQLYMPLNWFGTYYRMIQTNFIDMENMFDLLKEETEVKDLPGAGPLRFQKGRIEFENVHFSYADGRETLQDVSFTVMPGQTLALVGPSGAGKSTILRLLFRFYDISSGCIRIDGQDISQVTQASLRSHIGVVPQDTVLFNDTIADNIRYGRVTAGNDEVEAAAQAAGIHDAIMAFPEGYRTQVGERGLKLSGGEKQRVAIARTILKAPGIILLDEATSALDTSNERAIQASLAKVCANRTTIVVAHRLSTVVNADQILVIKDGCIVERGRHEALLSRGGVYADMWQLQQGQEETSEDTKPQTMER
Cl transport mod = KCC2 cotransporter modulators, thallium flux, primary screen, cell-based, HEK293 KCC2, FluoZin-2 fluorescence, MLSMR; Solute carrier family 12 member 5 (Homo sapiens), Q9H2X9; KCC2 cells, thallium flux FluoZin-2 fluorescence; B-score of Tl+ flux slope (higher = more flux/activation; lower = inhibition) at 10 µM; 190,000 compounds, 2.2% hits; AID 1456, 2008;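 active = thallium flux slope and its plate-corrected score both differing from the plate sample mean at a set confidence after two filtering rounds, in either direction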;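 note: slope of fluorescence scaled to starting intensity during 10 to 20 s after thallium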
Dynein transport = inhibitors of GR-EGFP nuclear translocation, primary screen, dynein cargo transport inhibitor project, imaging, high-content, 3617.4 mouse cells; AID 1381, 2008; z-score, hits read low; test concentration mostly 20 µM; stimulated with dexamethasone, 1 µM; active compounds read low; 220,000 compounds, 0.47% hits;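 active = plate z-score of nuclear minus cytoplasmic receptor signal below a set negative limit, without overly bright fluorescence or cell loss, cut at about -3.5 in these data, passing the limit was not always enough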;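 note: z-score of nuclear minus cytoplasmic ring GR-EGFP intensity difference per well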
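Buffer or medium: tet-free medium with charcoal-stripped serum / Also added: dexamethasone agonist, 1.0 µM final, for 30 min / Timing: induction 48 h, compound 1 h, agonist 30 min / Measured by: high-content fluorescence imaging after fixation / Read-out: nuclear-to-cytoplasmic GR-EGFP distribution per well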
pCIP destab = p/CIP-EGFP fusion destabilizers, primary screen, fluorescence, F442A cells. Q05BA5. 16 h. decrease of EGFP signal, % at 10 µM. 290,000 compounds, 0.01% hits. AID 1984, 2009;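 active = EGFP signal decrease of at least 30% at 10 µM or well 3 SD below plate mean, unless failing retest; inactive = the rest, including hits failing retest or dose response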
V-ATPase pHluor = regulators of yeast V-ATPase proton pumping, primary screen, pHLuorin cytosolic pH fluorescence | S. cerevisiae | response, % at 10 µM | 350,000 compounds, 0.37% hits | AID 504577, 2011; in the data active = response mostly above about 7.3%, no sharp cut-off; inactive = mostly below about 5.4%; note: actives read high
Dynein inh conf = dynein cargo transport inhibitors, GR-EGFP translocation, confirmation, imaging, high-content imaging, GR-EGFP cells | shares compounds with Dynein transport | 3617.4 GR-EGFP nuclear translocation imaging, dexamethasone-induced | calls only at 20 µM | 1,000 compounds, 69% hits | AID 463116, 2010;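 active = inhibition of receptor movement into the nucleus at or above a set limit in both runs, with normal cell brightness and cell count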;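 note: dexamethasone at 1 µM final in well for 30 min; nuclear minus cytoplasmic GR-EGFP mean intensity difference in channel 2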
* = called active by the depositor; i = inactive; nt = not tested or not shown; + = active, no number. The sample as a whole holds a higher share of hits than the screen did.

SMILES | ABCB6 inh 2 | Cl transport mod | Dynein transport | pCIP destab | V-ATPase pHluor | Dynein inh conf
CC1C(=O)N2CCCc3cc(NC(=O)c4ccccc4C(F)(F)F)cc1c32 (stereo not drawn) | 96 | nt | nt | nt | -3 | nt
COc1ccc(N=C2S/C(=C\c3ccc(N4CCOCC4)o3)C(=O)N2CCc2c[nH]c3ccccc23)cc1 | i | -0.83 | -9.1 | -28 | -2 | +
CCn1c(=O)c(C(=O)NNC(=O)c2ccccc2Cl)c(O)c2ccccc21 | 101 | nt | nt | -7 | 1 | nt
C=CCn1c(SCC(=O)NC(=O)c2cccn2C)nc2ccccc2c1=O | 98 | -1.2 | -0.6 | -8 | -1 | nt
COc1ccc(CCNC(=S)NCc2cccs2)cc1OC | 106 | 0.027 | -0.038 | -7 | 2 | nt
CCn1c(=O)c([N+](=O)[O-])c(Cl)c2ccccc21 | 92 | -2.4 | -6.1* | -3 | 20* | +
O=C(/C=C/c1ccccn1)c1cc(Br)ccc1O | 93 | nt | -4.8* | -22 | 0 | +
CN1CCN(NC(=O)/C=C/c2ccc(C(C)(C)C)cc2)CC1 | 98 | nt | nt | 9 | -1 | nt
COc1ccccc1C(NC(=O)C1CCN(CCc2ccc(Br)cc2)CC1)c1ccccn1 (stereo not drawn) | 99 | nt | nt | nt | nt | nt
Cc1nc([N+](=O)[O-])c(Br)n1Cc1ccccc1 | 101 | -0.68 | -5.9* | 1 | -3 | +
O=c1c(Cl)c(Cl)cnn1Cc1nnc(-c2ccc(Cl)cc2)o1 | 98 | -0.95 | -4.8* | -26 | 0 | +
Nc1ccccc1C(=O)NNC(=O)C(=O)/C=C(\O)c1ccccc1 | 94 | 1.1 | -0.64 | -23 | -1 | nt
CCc1cccc2cc3c(N)c(C(=O)Nc4ccc(S(=O)(=O)N5CCCC5)cc4)sc3nc12 | 603 | 0.49 | -6.6 | 6 | -1 | i
Cc1ccc(-c2nnc(Sc3nc4ccccc4o3)c3ccccc23)cc1 | 105 | -0.17 | -4.1* | 3 | -3 | +
CN(Nc1cccc(Cl)c1)c1cccc(Cl)c1 | 106 | nt | nt | nt | -2 | nt
O=C(Cn1cnc2c(cnn2-c2ccccc2)c1=O)N1CCN(c2ccc(F)cc2)CC1 | 101 | -1.1 | -0.6 | -7 | 5 | nt
CN1CCN(C(=S)NC(=O)c2cccc([N+](=O)[O-])c2)CC1 | 95 | nt | nt | -1 | 3 | nt
CCOc1ccc(CN(C)C(=O)CCl)cc1 | 170 | 1.1 | -5.6* | -22 | -4 | +
Cc1cc(Cl)n2c(nc3cc(F)c(F)cc32)c1C#N | 102 | -1.9 | -4.3* | -12 | -38 | +
CCOC(=O)CNC(=O)CSc1nnc(CCc2nc3ccccc3[nH]2)n1C | 97 | nt | nt | 8 | 3 | nt
Cn1cc(C(=O)CCl)c2ccccc21 | 97 | 0.9 | -4.8* | -10 | -1 | +
COc1ccc(N2C(=O)CC(Sc3nnnn3-c3ccc(F)cc3)C2=O)cc1 (stereo not drawn) | 99 | -0.083 | -4 | 6 | 1 | +
NC(=O)c1ccc(NC(=O)CSC2=Nc3ccccc3C3CC=NN23)cc1 (stereo not drawn) | 93 | 0.31 | -4.2* | 6 | -2 | i
CC(C)Cn1c([N+](=O)[O-])nc2c1c(=O)[nH]c(=O)n2C | 105 | -1.2 | -7.3* | 0 | 0 | +
CC(C)Cc1nc(SCC(=O)N2CCCCC2)c2c(=O)n(C)c(=O)n(C)c2n1 | 96 | nt | nt | -6 | -2 | nt
Cn1c(=O)[nH]c(=O)c2c1nc([N+](=O)[O-])n2Cc1ccccc1 | 112 | 0.29 | -4.9* | -14 | 4 | +
C/C(Cc1ccccc1)=N\NC(=O)c1ccc(F)cc1 | 96 | -0.86 | 1.6 | 2 | -2 | nt
COc1ccc(-n2nnnc2C(c2ccnc3ccccc23)N2CCN(C/C=C/c3ccccc3)CC2)cc1 (stereo not drawn) | 95 | nt | nt | nt | nt | nt

Source: PubChem (several laboratories)
